# Assay results published in ChEMBL document CHEMBL4616716, “ONO-8430506: A Novel Autotaxin Inhibitor That Enhances the Antitumor Effect of Paclitaxel in a Breast Cancer Model” (ACS Med Chem Lett, 2020).
# pIC50: −log10 of the molar value.
# Experiments:
# Autotaxin [1] = biological target: T1, Autotaxin (Homo sapiens, UniProt Q13822); test: Inhibition of recombinant human ATX assessed as reduction in choline release using LPC(16:0) as substrate incubated for 15 hrs
# Summary of the method: (§1)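 Recombinant human ATX with 16:0 LPC as substrate. Single-point inhibition was tested at 30 μM, and IC50 values were determined.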
# Autotaxin [2] = biological target: T1, Autotaxin; test: Inhibition of LysoPLD activity of ATX in human plasma assessed as reduction in choline release using LPC(16:0) as substrate incubated for 15 hrs; format: cell-free
# Summary of the method: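 LysoPLD activity in human plasma with 16:0 LPC as substrate; IC50 determined.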
# [3] = Protein binding in human plasma measured after 4 hrs by LC-MS/MS analysis; format: ADME, cell-free; conditions: read-out: PPB (converted)
# [4] = Protein binding in rat plasma measured after 4 hrs by LC-MS/MS analysis; format: ADME, cell-free; conditions: read-out: PPB (converted)
# [5] = AUC in Sprague-Dawley rat at 0.5 mg/kg, po administered as single cassette dosing by LC-MS/MS analysis; format: ADME, organism-based; conditions: in vivo
# Summary of the method: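 Rat cassette dosing, 0.5 mg/kg oral; plasma AUC reported.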
# [6] = Octanol/phosphate buffer partition coefficient, LogD of compound at pH 7.4 mixed for 1 hr using benchtop-rotator followed by further incubation for 1 hr by ESI-LC-MS/MS analysis; format: physicochemical
# Autotaxin [7] = biological target: T1, Autotaxin; test: Inhibition of recombinant human ATX assessed as reduction in choline release at 30 uM using LPC(16:0) as substrate incubated for 15 hrs relative to control; summary of the method: as §1
pIC50 (Autotaxin [1]),pIC50 (Autotaxin [2]),fraction unbound at 4 h [3],fraction unbound at 4 h [4],AUC [5] [ng·h/mL],logD at 1 h [6],inhibition (Autotaxin [7]) [%],SMILES
8.05,8.09,0.009,0.043,472,–,–,O=C(CC12CCC(C(=O)O)(CC1)CC2)N1CCc2c(n(Cc3ccc(F)cc3F)c3ncccc23)C1
7.62,–,–,–,–,–,–,CC(C)(CCC(=O)N1CCc2c(n(Cc3cccc(F)c3)c3ncccc23)C1)CC(=O)O
7.54,–,0.004,–,–,1.45,–,O=C(C[C@H]1CC[C@@H](C(=O)O)CC1)N1CCc2c(n(Cc3cccc(F)c3)c3ncccc23)C1
–,–,–,–,–,–,51.6,CC(=O)N1CCc2c(n(Cc3ccccc3)c3ncccc23)C1
5.27,–,–,–,–,–,–,O=C(O)CCC(=O)N1CCc2c(n(Cc3ccccc3)c3ncccc23)C1

# Second part, the compound before the results:
SMILES,pIC50 (Autotaxin [1]),pIC50 (Autotaxin [2]),fraction unbound at 4 h [3],fraction unbound at 4 h [4],AUC [5] [ng·h/mL],logD at 1 h [6],inhibition (Autotaxin [7]) [%]
O=C(O)CCCCC(=O)N1CCc2c(n(Cc3ccccc3)c3ncccc23)C1,6.62,–,–,–,–,–,–
C[C@]1(C(=O)O)CC[C@H](CC(=O)N2CCc3c(n(Cc4ccc(F)cc4F)c4ncccc34)C2)CC1,7.66,7.60,0.009,0.039,677,–,–
O=C(O)c1ccc(CC(=O)N2CCc3c(n(Cc4cccc(F)c4)c4ncccc34)C2)cc1,7.55,–,0.01,–,–,0.67,–
O=C(CC12CCC(C(=O)O)(CC1)CC2)N1CCc2c(n(Cc3ccc(F)cc3)c3ncccc23)C1,7.92,8.21,0.014,0.054,420,–,–
